NALP3 yeast inh: blocks the NALP3 inflammasome reconstituted in yeast. 330,000 compounds, 0.39% hits. Yeast reconstituted NLRP3/ASC/caspase-1, beta-gal luminescence, 24 h. AID 2825. inhibition, % at 10 µM;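 active = inhibition of 50% or more; inactive = inhibition below 50%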;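 also: plate controls were induced DMSO wells for no effect and uninduced yeast grown without galactose for full effect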
Mdm2-MdmX inh: human Mdm2/MdmX binding inhibition. O15151+Q00987. SaOS-2 split-luciferase Mdm2/MdmX complementation, luminescence. inhibition, % at 8 µM. 330,000 compounds, 3% hits. AID 485346;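 active = inhibition of at least 50% at 8 µM in the primary screen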
T cruzi repl: blocks replication of Trypanosoma cruzi; AID 1885; inhibition, % (no concentration beside the values); T. cruzi beta-gal in NIH3T3, luminescence, 90 h; 300,000 compounds, 1.4% hits;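 active = mean inhibition across valid replicates above about 55%, limit read from the data; inconclusive = mean below that limit but half or more replicates reach it; inactive = mean below it, under half of replicates reach it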;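 also: signal also drops with host cell toxicity which is not excluded here; 0% = plate median of DMSO wells and 100% = zero luminescence signal; higher percent means less beta-gal luminescence so fewer parasites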
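System: mouse NIH/3T3 fibroblasts infected with β-gal-expressing T. cruzi Tulahuen C4 / Input: NIH/3T3 cells, 5,000 per well / Buffer or medium: Low-serum DMEM with 2% FBS / Probe or stimulus: 5000 reporter trypomastigotes per well / Schedule: ≥90 h infection period, 3 h prior cell attachment / Measured by: GalScreen luminescence, 60 min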
CSC inhib: cancer stem cell inhibition | cancer stem cell-like cells viability, luminescence | AID 2717 | inhibition, % at 7.5 µM | 300,000 compounds, 1.1% hits; in the data active = inhibition above about 75%; inconclusive = no clear call, values can overlap the other calls; tested in HMLE shEcad cells
Calb FLC: affects C. albicans growth with fluconazole. C. albicans CaCi-2 + fluconazole, Alamar Blue growth, 48 h. growth inhibition, % (test concentration not listed). 300,000 compounds, 0.57% hits. AID 1979;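 active = growth inhibition above about 58% in most replicates, limit read from the data, passing the limit was not always enough; inconclusive = exactly half the replicates above a set limit; inactive = most replicates below a set limit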;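 also: all wells also contain fluconazole at 8 µg/ml as a sub-toxic cotreatment; 0% = median of DMSO wells and 100% = median of geldanamycin control wells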
Beta apoptosis: beta cell apoptosis inhibition; INS-1E cytokine-induced death, ATP luminescence, 48 h; percent of positive-control rescue, neutral wells zero; protection from apoptosis, % (concentration not given with the values); 300,000 compounds, 0.8% hits; AID 435005;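 active = Every replicate reaches about 75%, or at least half do and their mean reaches it too, limit read from the data; inconclusive = At least half of replicates reach the limit but their mean does not; inactive = Under half of replicates reach the limit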;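 also: 0% = cytokine-treated negative control wells and 100% = positive control rescue; higher means more ATP so stronger rescue from cytokine killing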
* = called active by the depositor; u = inconclusive; x = not tested or not shown. An excerpt weighted towards active compounds, which were near 5.3% of everything screened.

SMILES	NALP3 yeast inh	Mdm2-MdmX inh	T cruzi repl	CSC inhib	Calb FLC	Beta apoptosis
Cc1cccc(Cn2nnc3c2C(=O)c2ccccc2C3=O)c1	-4	42	61*	-14	-10	110*
O=C(/C=C/c1ccco1)NC(=S)Nc1cccc(-c2nc3ccccc3s2)c1	23	31	-36	66	3	3
O=S(=O)(c1ccc(NC(=S)NCc2cccnc2)cc1)N1CCCCC1	1	6	-31	139*	-4	126*
O=S(=O)(c1ccc(F)cc1)n1ccc2cccnc21	31	9	-11	-6	-1	-3
Cc1ccc(C)c(S(=O)(=O)Nc2ccc(O)c3ccccc23)c1	8	19	-7	21	5	99*
Nn1c(COc2ccccc2)nc2ccccc2c1=O	24	-7	-6	2	-5	4
COC(=O)c1c(NC(=O)C2c3ccccc3Oc3ccccc32)sc(C)c1C	5	10	10	25	18	17
COCCN(CCOC)S(=O)(=O)c1ccc(C(=O)Nc2nc(-c3ccccc3)c(C(=O)c3ccccc3)s2)cc1	6	-24	22	32	4	2
O=C1c2cccnc2C(=O)N1CNc1ccc(Cl)cc1	11	21	0	29	134*	-7
COc1ccc(C)cc1Nc1n[n+](-c2ccccc2)c(-c2ccc(N(C)C)cc2)s1	18	50	47	-2	105*	99*
Cc1ccc(OCC(O)CNCc2ccc(F)cc2)cc1 (configuration not stated)	12	-7	56*	-15	-4	0
Nc1ccc(N2CCN(c3cccc(Cl)c3)CC2)cc1	35	6	20	3	101*	5
COCCOc1cc(NCc2ccccc2)c2ncn(C(C)C)c2c1	0	19	x	10	x	-5
Cc1ccc(-n2cc(CN3CCC(O)(c4ccccn4)CC3)c(-c3ccc(F)cc3)n2)cc1	39	24	55*	4	1	-14
O=c1ccc(-c2ccccc2)nn1Cc1ccc(F)cc1	31	14	-1	-3	0	-14
O=C(Nc1ccc2c(c1)OCO2)c1cc(-c2cccc(O)c2)on1	12	-69	4	100*	-7	7
Cc1cccc(C)c1NC(=O)CN(C)C(=O)C1CCCCC1	15	9	x	x	x	-6
O=[N+]([O-])c1nn(-c2ccc3c(c2)OCCO3)n(O)c1=NCCCO	1	-9	77*	5	u	8
COc1ccc(-n2c(-c3ccc(Br)cc3)c[n+]3c2CCCCC3)cc1	16	20	66*	18	14	111*
COc1ccc2c(c1)C=C(CN1CCN(C3CCCC3)C(CCO)C1)CO2 (configuration not stated)	0	10	58*	64	6	-2
COc1ccc2[nH]c3c(c2c1)CCN1C(=O)C(CC(=O)NCCN2CCOCC2)C[C@H](C(=O)N2CCCCC2)[C@@]31C (some centres not stated)	x	-5	x	x	x	x
COc1ccc([N+](=O)[O-])cc1N(CC(=O)O)S(C)(=O)=O	12	17	-17	-12	-6	-8
CC[C@]12c3[nH]c4ccc(OC)cc4c3CCN1C(=O)C(CC(=O)NCCCN(C)C)C[C@@H]2C(=O)N1CCN(C(=O)c2ccco2)CC1 (some centres not stated)	x	8	x	x	x	x
CCC(=O)NC(c1ccco1)c1cc(Cl)c2ccccc2c1O (configuration not stated)	8	-24	x	2	x	-5
COc1ccc(N(CCCN2C(=O)c3cccc4cccc(c34)C2=O)C(=O)c2cccnc2)cc1	3	15	68*	-8	-17	x
O=c1[nH]c(/C=C/c2cccc3ccccc23)nc2ccccc12	24	44	-20	6	-7	41
CCc1cc(-c2n[nH]c(C)c2Oc2ccc(C(C)C)cc2)c(O)cc1O	-3	1	38	113*	47	-3
O=C(NCc1ccco1)c1ccccc1NS(=O)(=O)c1ccc(Br)s1	13	-16	-10	26	108*	14
CCN(CC)c1ccc(/C=C/c2nc3ccccc3s2)cc1	17	45	27	90*	u	-1
c1ccc2[nH]c(CCCCc3nc4ccccc4[nH]3)nc2c1	3	9	-5	-6	1	-13

High-throughput results: PubChem BioAssay, several laboratories
